{
  "source": "paper PMC11926516",
  "about": "(Small Methods, 2024)",
  "key": {"HUVEC monolayers": {"test_system": "HUVEC monolayers", "type": "cell-based, human", "settings": "0.1 h after MDS stimulation (1 mA/cm^2 for 7 min)"}, "[1]": {"test_system": "major organs (heart, lung, liver, kidney, spleen)", "type": "in vivo, rats", "in_short": "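Major organs (heart, lung, liver, kidney, spleen) were taken at the end of the treatment experiment. They were photographed and weighed (n = 3, one-way ANOVA), then paraffin-embedded, serially sectioned and H&E-stained.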"}, "[2]": {"settings": "post-SCI, cited from earlier work"}, "OVX OP rat models [3]": {"test_system": "OVX OP rat models", "test": "Plasma bone turnover markers PINP and CTX-I by Elisa in OVX rats", "type": "in vivo, Sprague–Dawley rats", "settings": "n = 5"}, "OVX OP rat models [4]": {"test_system": "OVX OP rat models", "test": "Histology of distal femurs", "type": "in vivo, Sprague–Dawley rats", "in_short": "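Female Sprague–Dawley rats, 12 weeks old, under pentobarbital anaesthesia. Bilateral ovariectomy via dorsal midline incision; sham rats had matching adipose tissue removed. Rats received PBS or PTH by different delivery methods for 4 weeks. Distal femurs were decalcified 3 weeks, paraffin-embedded and serially sectioned. Stains: H&E, Masson, TRAP kit, and IHC for Col1 (1:100), Ocn (1:200) and Ctsk (1:50). Positive cells per bone surface counted, n = 5, one-way ANOVA.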"}, "[5]": {"settings": "stated consistent with own SCI-PTH group"}},
  "note": "Like-named read-outs stand apart in the source and are kept apart here.",
  "data": [
    {"molecule": "CC(=O)OCOC(=O)CN(CC(=O)OCOC(C)=O)c1ccccc1OCCOc1ccccc1N(CC(=O)OCOC(C)=O)CC(=O)OCOC(C)=O", "note": "[BAPTA‐AM]", "values": [
      {"measurement": "increase in intracellular SFs and disappearance of VE-cadherin fluorescence during the electro-stimulated phase", "setting": "HUVEC monolayers; inhibitor 20 µM", "value": "blocked"}
    ]},
    {"molecule": "C[C@@H](N)[C@H]1CC[C@H](C(=O)Nc2ccncc2)CC1", "note": "[Y27632]", "values": [
      {"measurement": "increase in intracellular SFs and disappearance of VE-cadherin fluorescence during the electro-stimulated phase", "setting": "HUVEC monolayers; inhibitor 15 µM", "value": "blocked"}
    ]},
    {"molecule": "N.N.N.N.N.N.N.N.N.N.N.N.N.N.[Cl-].[Cl-].[Cl-].[Cl-].[Cl-].[Cl-].[O-2].[O-2].[Ru+3].[Ru+3].[Ru+4]", "note": "[ruthenium red]", "values": [
      {"measurement": "increase in intracellular SFs and disappearance of VE-cadherin fluorescence during the electro-stimulated phase", "setting": "HUVEC monolayers; inhibitor 20 µM", "value": "blocked"}
    ]},
    {"molecule": "Human parathyroid hormone (1–34) [PTH]", "values": [
      {"measurement": "histopathological analysis of visceral organs", "setting": "[1]; MDS-PTH group after one month of PTH treatment, H&E", "value": "no structural disruption"},
      {"measurement": "appearance or weight of major organs", "setting": "[1]; MDS-PTH group compared to SCI-PBS and SCI-PTH groups after one month of PTH treatment, n = 3", "value": "no significant difference"},
      {"measurement": "subcutaneous residue", "setting": "[2]", "value": "approximately 20%"},
      {"measurement": "elimination time", "setting": "[2]; [5]", "value": 4, "unit": "h"},
      {"measurement": "time to plasma Cmax", "setting": "[2]; [5]", "value": 30, "unit": "min"},
      {"measurement": "bone formation marker PINP", "setting": "OVX OP rat models [3]; MDS-PTH group compared to OVX group", "value": "increased notably"},
      {"measurement": "bone resorption marker CTX-I", "setting": "OVX OP rat models [3]; MDS-PTH group compared to SCI-PTH group", "value": "significantly lower"},
      {"measurement": "bone formation marker PINP", "setting": "OVX OP rat models [3]; SCI-PTH group compared to OVX group", "value": "increased notably"},
      {"measurement": "bone formation marker PINP, difference between delivery methods", "setting": "OVX OP rat models [3]; SCI-PTH versus MDS-PTH groups", "value": "no significant difference"},
      {"measurement": "Ctsk+ and Trap+ osteoclasts per bone surface", "setting": "OVX OP rat models [4]; MDS-PTH group compared to SCI-PTH group, IHC and Trap staining, n = 5", "value": "dramatically fewer"},
      {"measurement": "new bone formation (H&E and Masson's staining)", "setting": "OVX OP rat models [4]; MDS-PTH group compared to SCI-PTH group, OVX rats, 40 µg k^−1g once daily for one month", "value": "significantly promoted"},
      {"measurement": "Col+ and OCN+ osteoblasts per bone surface", "setting": "OVX OP rat models [4]; MDS-PTH group compared with OVX group, IHC, n = 5", "value": "more"},
      {"measurement": "Col+ and OCN+ osteoblasts per bone surface", "setting": "OVX OP rat models [4]; SCI-PTH group compared with OVX group, IHC, n = 5", "value": "more"},
      {"measurement": "Col+ and OCN+ osteoblasts per bone surface, difference between delivery methods", "setting": "OVX OP rat models [4]; SCI-PTH versus MDS-PTH groups, IHC, n = 5", "value": "no significant difference"}
    ]}
  ]
}
